Laboratory results as given in ChEMBL document CHEMBL2311328, “Molecular docking and synthesis of novel quinazoline analogues as inhibitors of transcription factors NF-κB activation and their anti-cancer activities” (2013).
The source made the active and inactive calls. The calls are words filed in the database; no cut-off is given here.

What was measured:
[1] = system: HepG2; experiment: Inhibition of TNFalpha-induced NFkappaB (unknown origin)-dependent transcriptional activity expressed in human HepG2 cells at 0.1 to 10 uM incubated for 1 hr prior to TNFalpha induction measured after 6 hrs by dual-luciferase reporter gene assay; format: cell-based
Procedure, shortened: (§1)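 HepG2 cells in DMEM with 10% FBS were lipofectamine-transfected with 10 ng/well pGL4.32 NF-κB-Luc plus Renilla control. Compound in DMSO was given in fresh medium for 1 h at 37 °C, then TNFα (final 20 ng/ml) for 6 h. Cells were lysed in passive lysis buffer. Firefly light units were normalized to Renilla; one-way ANOVA.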

[2] = system: UACC-257; experiment: Cytotoxicity against human UACC257 cells after 48 hrs by SRB assay; format: functional; conditions: UACC-257, 48 h
Procedure, shortened: (§2)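 Screened by the NCI Developmental Therapeutics Program in dose-response format. GI50 was determined by the sulforhodamine B protocol.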

[3] = system: SK-MEL-28; experiment: Cytotoxicity against human SK-MEL-28 cells after 48 hrs by SRB assay; format: functional; conditions: SK-MEL-28, 48 h; procedure, shortened: as §2
[4] = system: SF-539; experiment: Cytotoxicity against human SF539 cells after 48 hrs by SRB assay; format: functional; conditions: SF-539, 48 h; procedure, shortened: as §2
[5] = system: KM12; experiment: Cytotoxicity against human KM12 cells after 48 hrs by SRB assay; format: functional; conditions: KM12, 48 h; procedure, shortened: as §2
[6] = system: Malme-3M; experiment: Cytotoxicity against human MALME-3M cells after 48 hrs by SRB assay; format: functional; procedure, shortened: as §2
[7] = system: HepG2; experiment: Cytotoxicity against human HepG2 cells assessed as cellular growth at 50 uM incubated for 1 hr prior to TNF alpha stimulation measured after 48 hrs by SRB assay; format: functional
Procedure, shortened: (§3)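 HepG2 cells in DMEM with 10% FBS and penicillin/streptomycin were allowed to adhere 24 h, and a T0 plate was fixed. Compound was given for 1 h at 37 °C, with or without 20 ng/ml TNFα, then 48 h more. Cells were stained with 0.4% SRB for 30 min at RT, washed in 1% acetic acid, and solubilized in 10 mM Tris. OD read at 515 nm; one-way ANOVA.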

[8] = Cytotoxicity against human NCI-ADR-RES cells after 48 hrs by SRB assay; format: functional; procedure, shortened: as §2
[9] = system: HCT-116; experiment: Cytotoxicity against human HCT116 cells after 48 hrs by SRB assay; format: functional; conditions: HCT-116, 48 h; procedure, shortened: as §2
[10] = system: SN12C; experiment: Cytotoxicity against human SN12C cells after 48 hrs by SRB assay; format: functional; procedure, shortened: as §2
[11] = system: PC-3; experiment: Cytotoxicity against human PC3 cells after 48 hrs by SRB assay; format: functional; conditions: PC-3, 48 h; procedure, shortened: as §2
[12] = system: U-251; experiment: Cytotoxicity against human U251 cells after 48 hrs by SRB assay; format: functional; conditions: U-251, 48 h; procedure, shortened: as §2
[13] = system: DU-145; experiment: Cytotoxicity against human DU145 cells after 48 hrs by SRB assay; format: functional; conditions: DU-145, 48 h; procedure, shortened: as §2
[14] = system: OVCAR-3; experiment: Cytotoxicity against human OVCAR3 cells after 48 hrs by SRB assay; format: functional; conditions: OVCAR-3, 48 h; procedure, shortened: as §2
[15] = system: OVCAR-4; experiment: Cytotoxicity against human OVCAR4 cells after 48 hrs by SRB assay; format: functional; conditions: OVCAR-4, 48 h; procedure, shortened: as §2
[16] = system: 786-0; experiment: Cytotoxicity against human 786-0 cells after 48 hrs by SRB assay; format: functional; conditions: 786-0, 48 h; procedure, shortened: as §2
[17] = system: Hs-578T; experiment: Cytotoxicity against human Hs578T cells after 48 hrs by SRB assay; format: functional; procedure, shortened: as §2
[18] = system: EKVX; experiment: Induction of apoptosis in TNFalpha-stimulated human EKVX cells at 1 uM incubated for 1 hr prior to TNFalpha stimulation measured after 18 hrs by TUNEL assay; format: functional, cell-based
Procedure, shortened: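 EKVX cells in RPMI 1640 with 10% FBS were grown on glass coverslips. Compound was given for 1 h at 37 °C, then 20 ng/ml TNFα for 18 h. Cells were fixed in 3.7% paraformaldehyde, treated with proteinase K for 30 min, then TUNEL-labelled with streptavidin-fluorescein plus DAPI. Scored by fluorescence microscopy.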

[19] = system: HepG2; experiment: Cytotoxicity against human HepG2 cells assessed as cellular growth at 50 uM after 48 hrs by SRB assay in absence of TNFalpha; format: functional; procedure, shortened: as §3
[20] = system: SF-268; experiment: Cytotoxicity against human SF268 cells after 48 hrs by SRB assay; format: functional; conditions: SF-268, 48 h; procedure, shortened: as §2
[21] = system: TK-10; experiment: Cytotoxicity against human TK10 cells after 48 hrs by SRB assay; format: functional; conditions: TK-10, 48 h; procedure, shortened: as §2
[22] = system: SNB-19; experiment: Cytotoxicity against human SNB19 cells after 48 hrs by SRB assay; format: functional; conditions: SNB-19, 48 h; procedure, shortened: as §2
[23] = system: SF-295; experiment: Cytotoxicity against human SF295 cells after 48 hrs by SRB assay; format: functional; conditions: SF-295, 48 h; procedure, shortened: as §2
[24] = system: CAKI-1; experiment: Cytotoxicity against human Caki1 cells after 48 hrs by SRB assay; format: functional; conditions: CAKI-1, 48 h; procedure, shortened: as §2
[25] = system: HepG2; experiment: Inhibition of TNFalpha-induced NFkappaB (unknown origin)-dependent transcriptional activity expressed in human HepG2 cells at 1 uM incubated for 1 hr prior to TNFalpha induction measured after 6 hrs by dual-luciferase reporter gene assay; format: cell-based; procedure, shortened: as §1
[26] = system: T47D; experiment: Cytotoxicity against human T47D cells after 48 hrs by SRB assay; format: functional; procedure, shortened: as §2
[27] = system: MDA-MB-435; experiment: Cytotoxicity against human MDA-MB-435 cells after 48 hrs by SRB assay; format: functional; conditions: MDA-MB-435, 48 h; procedure, shortened: as §2
[28] = system: BT-549; experiment: Cytotoxicity against human BT549 cells after 48 hrs by SRB assay; format: functional; conditions: BT-549, 48 h; procedure, shortened: as §2
[29] = system: OVCAR-8; experiment: Cytotoxicity against human OVCAR8 cells after 48 hrs by SRB assay; format: functional; conditions: OVCAR-8, 48 h; procedure, shortened: as §2
[30] = system: MDA-MB-231; experiment: Cytotoxicity against human MDA-MB-231 cells after 48 hrs by SRB assay; format: functional; conditions: MDA-MB-231, 48 h; procedure, shortened: as §2
[31] = system: SK-MEL-2; experiment: Cytotoxicity against human SK-MEL-2 cells after 48 hrs by SRB assay; format: functional; conditions: SK-MEL-2, 48 h; procedure, shortened: as §2
[32] = system: HCC 2998; experiment: Cytotoxicity against human HCC2998 cells after 48 hrs by SRB assay; format: functional; conditions: HCC 2998, 48 h; procedure, shortened: as §2
[33] = system: HCT-15; experiment: Cytotoxicity against human HCT15 cells after 48 hrs by SRB assay; format: functional; conditions: HCT-15, 48 h; procedure, shortened: as §2
[34] = system: RXF 393; experiment: Cytotoxicity against human RXF393 cells after 48 hrs by SRB assay; format: functional; conditions: RXF 393, 48 h; procedure, shortened: as §2
[35] = system: SNB-75; experiment: Cytotoxicity against human SNB75 cells after 48 hrs by SRB assay; format: functional; conditions: SNB-75, 48 h; procedure, shortened: as §2
[36] = system: SW-620; experiment: Cytotoxicity against human SW620 cells after 48 hrs by SRB assay; format: functional; conditions: SW-620, 48 h; procedure, shortened: as §2
[37] = system: IGROV-1; experiment: Cytotoxicity against human IGROV1 cells after 48 hrs by SRB assay; format: functional; conditions: IGROV-1, 48 h; procedure, shortened: as §2
[38] = system: COLO 205; experiment: Cytotoxicity against human COLO205 cells after 48 hrs by SRB assay; format: functional; conditions: COLO 205, 48 h; procedure, shortened: as §2
[39] = system: LOX IMVI; experiment: Cytotoxicity against human LOXIMVI cells after 48 hrs by SRB assay; format: functional; procedure, shortened: as §2
[40] = system: UO-31; experiment: Cytotoxicity against human UO31 cells after 48 hrs by SRB assay; format: functional; conditions: UO-31, 48 h; procedure, shortened: as §2
[41] = system: M14; experiment: Cytotoxicity against human M14 cells after 48 hrs by SRB assay; format: functional; conditions: M14, 48 h; procedure, shortened: as §2
[42] = system: MCF7; experiment: Cytotoxicity against human MCF7 cells after 48 hrs by SRB assay; format: functional; conditions: MCF7, 48 h; procedure, shortened: as §2
[43] = system: UACC-62; experiment: Cytotoxicity against human UACC62 cells after 48 hrs by SRB assay; format: functional; conditions: UACC-62, 48 h; procedure, shortened: as §2
[44] = system: A498; experiment: Cytotoxicity against human A498 cells after 48 hrs by SRB assay; format: functional; conditions: A498, 48 h; procedure, shortened: as §2
[45] = Cytotoxicity against human SKOC3 cells after 48 hrs by SRB assay; format: functional; conditions: SKOC3, 48 h; procedure, shortened: as §2

## Nc1ccc2ncnc(NCCc3ccc(Oc4ccccc4)cc3)c2c1
[1]
  inhibition: Active

## c1ccc(-c2nc(NCCc3c[nH]c4ccccc34)c3ccccc3n2)cc1
[2]
  GI50: 3200 nM
[3]
  GI50: 6200 nM
[4]
  GI50: 2000 nM
[5]
  GI50: 2800 nM
[6]
  GI50: 2800 nM
[7]
  Activity: -46.7%
[8]
  GI50: 2600 nM
[1]
  inhibition: Active
[9]
  GI50: 2800 nM
[10]
  GI50: 3900 nM
[11]
  GI50: 2400 nM
[12]
  GI50: 3200 nM
[13]
  GI50: 4700 nM
[14]
  GI50: 2900 nM
[15]
  GI50: 3600 nM
[16]
  GI50: 2500 nM
[17]
  GI50: 3400 nM
[18]
  Activity: Active
[19]
  Activity: -35.3%
[20]
  GI50: 4600 nM
[21]
  GI50: 2800 nM
[22]
  GI50: 5100 nM
[23]
  GI50: 2000 nM
[24]
  GI50: 3100 nM
[25]
  inhibition: Active
[26]
  GI50: 2400 nM
[27]
  GI50: 2300 nM
[28]
  GI50: 4400 nM
[29]
  GI50: 2200 nM
[30]
  GI50: 3100 nM
[31]
  GI50: 3000 nM
[32]
  GI50: 2100 nM
[33]
  GI50: 2500 nM
[34]
  GI50: 1900 nM
[35]
  GI50: 5900 nM
[36]
  GI50: 3000 nM
[37]
  GI50: 3200 nM
[38]
  GI50: 2200 nM
[39]
  GI50: 2200 nM
[40]
  GI50: 3000 nM
[41]
  GI50: 2600 nM
[42]
  GI50: 4200 nM
[43]
  GI50: 2000 nM
[44]
  GI50: 2000 nM
[45]
  GI50: 3700 nM

## Oc1ccc(CN2CCN(c3ncnc4ccccc34)CC2)cc1
[7]
  Activity: -13.3%
[19]
  Activity: -5.3%
[25]
  inhibition: Active

## Oc1ccc(CN2CCN(c3nc(-c4ccccc4)nc4ccccc34)CC2)cc1
[7]
  Activity: -49.1%
[19]
  Activity: -37.6%
[25]
  inhibition: Active

## c1ccc(-c2nc(NCCc3ccc4c(c3)OCO4)c3ccccc3n2)cc1
[7]
  Activity: -46.8%
[19]
  Activity: -30.7%
[25]
  inhibition: Active

## Oc1ccc(Br)cc1CN1CCN(c2nc(-c3ccccc3)nc3ccccc23)CC1
[7]
  Activity: 13%
[19]
  Activity: 15.5%
[25]
  inhibition: Active
